In ChEMBL document CHEMBL3351863, “Optimization of 2-phenyl-pyrimidine-4-carboxamides towards potent, orally bioavailable and selective P2Y(12) antagonists for inhibition of platelet aggregation” (Bioorg Med Chem Lett, 2014):

Experiments:
Platelet [1] = test: Inhibition of ADP-induced platelet aggregation in human platelet rich plasma assessed as remaining activity at 500 nM by in-vitro light transmission aggregometry assay; type: functional
In short: (§1)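 Light transmission aggregometry in human platelet-rich plasma; compound incubated, aggregation triggered with 3 µM ADP; remaining activity (RA) recorded at a single compound level (1000, 500 or 100 nM).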

Cytochrome P450 2D6 = Cytochrome P450 2D6 (Homo sapiens, UniProt P10635); test: Inhibition of CYP2D6 in human liver microsomes assessed as reduction in dextromethorphan-O demethylation; type: ADME
Chain of Cytochrome P450 2D6 (P10635 whole entry): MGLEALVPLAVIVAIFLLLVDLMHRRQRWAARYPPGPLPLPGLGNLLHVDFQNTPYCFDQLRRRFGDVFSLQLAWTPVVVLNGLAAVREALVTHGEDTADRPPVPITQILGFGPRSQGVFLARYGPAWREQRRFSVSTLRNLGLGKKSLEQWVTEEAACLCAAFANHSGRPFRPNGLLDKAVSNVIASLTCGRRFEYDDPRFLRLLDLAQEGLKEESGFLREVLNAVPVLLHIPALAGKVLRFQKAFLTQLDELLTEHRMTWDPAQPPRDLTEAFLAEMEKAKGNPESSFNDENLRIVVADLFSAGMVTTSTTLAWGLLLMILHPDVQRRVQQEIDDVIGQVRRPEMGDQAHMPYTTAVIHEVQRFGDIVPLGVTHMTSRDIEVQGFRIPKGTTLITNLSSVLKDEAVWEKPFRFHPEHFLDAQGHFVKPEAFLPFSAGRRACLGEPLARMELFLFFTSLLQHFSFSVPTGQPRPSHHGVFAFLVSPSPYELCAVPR

P2Y purinoceptor 12 = P2Y purinoceptor 12 (Homo sapiens, UniProt Q9H244); test: Displacement of [3H]-2-methyl-thio-adenosine 5'-diphosphate from human recombinant P2Y12 expressed in CHO cell membranes by scintillation counting method
Chain of P2Y purinoceptor 12 (Q9H244 whole entry): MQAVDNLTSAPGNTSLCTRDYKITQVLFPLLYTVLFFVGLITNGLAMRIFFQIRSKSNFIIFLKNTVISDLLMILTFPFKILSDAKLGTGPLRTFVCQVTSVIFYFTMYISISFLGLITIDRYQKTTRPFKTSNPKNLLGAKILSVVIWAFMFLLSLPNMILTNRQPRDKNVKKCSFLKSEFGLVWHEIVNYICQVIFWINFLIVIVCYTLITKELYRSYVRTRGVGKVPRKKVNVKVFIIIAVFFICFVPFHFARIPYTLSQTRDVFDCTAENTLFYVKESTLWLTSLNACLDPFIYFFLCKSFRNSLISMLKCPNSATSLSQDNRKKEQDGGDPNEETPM
In short: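 CHO cells expressing recombinant P2Y₁₂ receptors, incubated with tritium-labeled 2-methyl-thio-adenosine 5'-diphosphate plus test compound; IC₅₀ from displacement curves, each point in triplicate; reference compound run with every compound set, and set re-analyzed if its IC₅₀ fell outside pre-set 95% confidence interval.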

[2] = Solubility in basic pH; type: physicochemical
Liver microsome [3] = test: Metabolic stability assay in rat liver microsomes assessed as parent drug disappearance at 1 uM after 20 mins by HPLC and mass spectrometry method; type: ADME
Cytochrome P450 2C9 = Cytochrome P450 2C9 (Homo sapiens, UniProt P11712); test: Inhibition of CYP2C9 in human liver microsomes assessed as reduction in diclofenac 4'-hydroxylation; type: ADME
Chain of Cytochrome P450 2C9 (P11712 whole entry): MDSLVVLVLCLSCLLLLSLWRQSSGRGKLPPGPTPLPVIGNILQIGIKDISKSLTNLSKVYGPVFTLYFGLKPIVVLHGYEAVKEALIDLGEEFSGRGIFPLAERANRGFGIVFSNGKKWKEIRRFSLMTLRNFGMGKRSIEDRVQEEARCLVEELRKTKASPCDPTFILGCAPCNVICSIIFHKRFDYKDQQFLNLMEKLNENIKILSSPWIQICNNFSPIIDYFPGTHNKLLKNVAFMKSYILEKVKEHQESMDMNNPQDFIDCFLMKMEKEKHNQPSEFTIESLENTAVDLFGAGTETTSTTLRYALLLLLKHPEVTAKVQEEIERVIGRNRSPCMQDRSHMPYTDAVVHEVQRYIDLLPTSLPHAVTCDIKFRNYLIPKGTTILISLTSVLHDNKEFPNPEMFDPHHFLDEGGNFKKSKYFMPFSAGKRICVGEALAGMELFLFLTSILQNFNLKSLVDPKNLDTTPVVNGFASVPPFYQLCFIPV

[4] = Solubility in neutral pH; type: physicochemical
Liver microsome [5] = test: Metabolic stability assay in human liver microsomes assessed as parent drug disappearance at 1 uM after 20 mins by HPLC and mass spectrometry method; type: ADME
Cytochrome P450 3A4 [6] = target: T1, Cytochrome P450 3A4 (Homo sapiens, UniProt P08684); test: Inhibition of CYP3A4 in human liver microsomes assessed as reduction in testosterone 6beta-hydroxylation; type: ADME
T1 sequence (P08684 whole entry): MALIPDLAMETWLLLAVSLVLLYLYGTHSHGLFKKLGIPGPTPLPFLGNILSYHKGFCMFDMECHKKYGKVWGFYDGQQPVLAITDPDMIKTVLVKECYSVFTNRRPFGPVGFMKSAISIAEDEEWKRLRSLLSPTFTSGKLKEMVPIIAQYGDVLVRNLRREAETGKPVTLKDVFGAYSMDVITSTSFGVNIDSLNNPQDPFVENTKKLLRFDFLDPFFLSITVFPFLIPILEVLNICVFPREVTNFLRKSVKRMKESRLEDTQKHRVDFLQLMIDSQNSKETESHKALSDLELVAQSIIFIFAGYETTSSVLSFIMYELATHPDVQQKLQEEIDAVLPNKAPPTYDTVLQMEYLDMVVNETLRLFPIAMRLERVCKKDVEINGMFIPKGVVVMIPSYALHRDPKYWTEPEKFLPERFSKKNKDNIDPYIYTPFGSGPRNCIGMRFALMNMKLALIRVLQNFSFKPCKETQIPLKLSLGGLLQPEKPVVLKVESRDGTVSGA

Platelet [7] = test: Inhibition of ADP-induced platelet aggregation in human platelet rich plasma assessed as remaining activity at 1000 nM by in-vitro light transmission aggregometry assay; type: functional; in short: as §1
Cytochrome P450 3A4 [8] = target: T1, Cytochrome P450 3A4; test: Inhibition of CYP3A4 in human liver microsomes assessed as reduction in midazolam 1'-hydroxylation; type: ADME
[9] = target: Voltage-gated inwardly rectifying potassium channel KCNH2 (Homo sapiens, UniProt Q12809); test: Inhibition of human ERG expressed in HEK cells by patch-clamp assay; type: cell-based; settings: hek293
Chain of Voltage-gated inwardly rectifying potassium channel KCNH2 (Q12809 whole entry): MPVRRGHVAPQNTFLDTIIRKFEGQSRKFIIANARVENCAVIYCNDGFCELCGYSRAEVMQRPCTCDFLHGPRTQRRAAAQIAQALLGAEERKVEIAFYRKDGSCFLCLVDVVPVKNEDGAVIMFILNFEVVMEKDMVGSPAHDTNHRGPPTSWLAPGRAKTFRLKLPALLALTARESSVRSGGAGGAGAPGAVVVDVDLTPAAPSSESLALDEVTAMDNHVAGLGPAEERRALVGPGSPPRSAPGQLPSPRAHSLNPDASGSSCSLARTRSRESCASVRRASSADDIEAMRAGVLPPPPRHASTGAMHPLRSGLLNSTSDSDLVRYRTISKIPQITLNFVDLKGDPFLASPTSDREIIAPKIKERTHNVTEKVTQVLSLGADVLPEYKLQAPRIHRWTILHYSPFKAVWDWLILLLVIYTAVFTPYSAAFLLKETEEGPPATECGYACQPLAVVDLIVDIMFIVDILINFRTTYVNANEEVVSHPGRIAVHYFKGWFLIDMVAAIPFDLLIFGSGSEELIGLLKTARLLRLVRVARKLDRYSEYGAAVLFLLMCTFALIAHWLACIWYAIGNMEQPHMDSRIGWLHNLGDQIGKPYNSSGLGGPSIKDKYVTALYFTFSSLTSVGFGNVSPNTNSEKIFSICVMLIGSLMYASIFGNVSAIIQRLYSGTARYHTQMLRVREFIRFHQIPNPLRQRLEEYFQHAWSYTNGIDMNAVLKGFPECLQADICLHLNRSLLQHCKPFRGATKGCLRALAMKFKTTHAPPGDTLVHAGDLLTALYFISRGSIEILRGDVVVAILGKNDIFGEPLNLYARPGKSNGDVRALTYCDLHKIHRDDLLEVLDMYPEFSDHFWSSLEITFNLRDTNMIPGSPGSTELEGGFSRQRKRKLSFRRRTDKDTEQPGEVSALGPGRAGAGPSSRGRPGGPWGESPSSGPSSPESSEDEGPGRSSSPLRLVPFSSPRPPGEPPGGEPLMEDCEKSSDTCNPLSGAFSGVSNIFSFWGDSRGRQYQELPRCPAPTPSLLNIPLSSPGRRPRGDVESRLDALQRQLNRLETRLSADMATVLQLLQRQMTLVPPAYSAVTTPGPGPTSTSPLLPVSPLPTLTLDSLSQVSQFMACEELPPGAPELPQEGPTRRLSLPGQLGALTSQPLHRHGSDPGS

[10] = Potency shift, ratio of IC50 for inhibition of ADP-induced platelet aggregation in human platelet rich plasma to IC50 for displacement of [3H]-2-methyl-thio-adenosine 5'-diphosphate from human recombinant P2Y12 expressed in CHO cell membranes
Platelet [11] = test: Inhibition of ADP-induced platelet aggregation in human platelet rich plasma by in-vitro light transmission aggregometry assay; type: functional
In short: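 Human platelet-rich plasma incubated with compound, aggregation induced by 3 µM ADP and read by light transmission aggregometry; IC₅₀ derived from concentration–response curve.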

[12] = AUC in Wistar rat at 10 mg/kg, po; type: ADME, organism-based, Plasma; set-up: dose 10 mg/kg, route oral; settings: Wistar, plasma
In short: (§2)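 Rats dosed by iv infusion at 1 mg/kg (n = 2) or orally at 10 mg/kg (n = 3); plasma levels measured, limit of quantification ca. 1 ng/mL.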

[13] = Cmax in Wistar rat at 10 mg/kg, po; type: ADME, organism-based; set-up: dose 10 mg/kg, route oral; settings: Wistar, in vivo; in short: as §2
Platelet [14] = test: Inhibition of ADP-induced platelet aggregation in human platelet rich plasma assessed as remaining activity at 100 nM by in-vitro light transmission aggregometry assay; type: functional; in short: as §1
[15] = Protein binding in human plasma; type: ADME, cell-free; settings: read-out: PPB (converted)
[16] = Clearance in Wistar rat at 1 mg/kg, iv; type: ADME, organism-based; set-up: dose 1 mg/kg, route intravenous; settings: in vivo; in short: as §2
[17] = Half life in Wistar rat at 1 mg/kg, iv or 10 mg/kg, po; type: ADME, organism-based; settings: in vivo; in short: as §2
[18] = Volume of distribution at steady state in Wistar rat at 1 mg/kg, iv or 10 mg/kg, po; type: ADME, organism-based; settings: in vivo, read-out: Vdss; in short: as §2
[19] = Oral bioavailability in Wistar rat at 10 mg/kg; type: ADME, organism-based; settings: Wistar, in vivo; in short: as §2

Structure (SMILES)	Activity (Platelet [1]) [%]	inhibition (INH) (Cytochrome P450 2D6)	IC50 (P2Y purinoceptor 12) [nM]	solubility [2]	Stability (Liver microsome [3])	inhibition (INH) (Cytochrome P450 2C9)	solubility [4]	Stability (Liver microsome [5])	inhibition (INH) (Cytochrome P450 3A4 [6])	Activity (Platelet [7]) [%]	inhibition (INH) (Cytochrome P450 3A4 [8])	inhibition (INH) [9]	Ratio IC50 [10]	IC50 (Platelet [11]; Homo sapiens, Platelet, Plasma) [nM]	AUC [12] [µM·h]	Cmax [13] [nM]	also measured
CCOC(=O)N1CCN(C(=O)[C@H](CCC(=O)O)NC(=O)c2cc(NCc3ccccc3)nc(-c3ccccc3)n2)CC1	>60	Not Active	122	soluble	Stable	Not Active	soluble	Stable	Not Active	>30	Not Active	Not Active	–	–	–	–	–
CCOC(=O)N1CCN(C(=O)[C@H](CCC(=O)O)NC(=O)c2cc(C(C)(C)O)nc(-c3ccccc3)n2)CC1	<30	Not Active	35	soluble	Stable	Not Active	soluble	Stable	Not Active	–	Not Active	Not Active	3.4	118	0.109	56.1	Activity (Platelet [14]): <70%
CCOC(=O)N1CCN(C(=O)[C@H](CCC(=O)O)NC(=O)c2cc(-c3ccccc3)nc(-c3ccccc3)n2)CC1	>60	Not Active	64	soluble	Stable	Not Active	soluble	Stable	Not Active	>30	Not Active	Not Active	–	–	–	–	–
CCCCc1cc(C(=O)N[C@@H](CCC(=O)O)C(=O)N2CCN(C(=O)OCC)CC2)nc(-c2ccccc2)n1	>60	Not Active	–	soluble	Stable	Not Active	soluble	Stable	Not Active	>30	Not Active	Not Active	20	1930	–	–	fraction unbound [15]: 0.007
CCCCOC(=O)N1CCN(C(=O)[C@H](CCC(=O)O)NC(=O)c2cc(N3CC[C@H](OC)C3)nc(-c3ccccc3)n2)CC1	–	Not Active	3	soluble	Stable	Not Active	soluble	Stable	Not Active	–	Not Active	Not Active	7	21	1.17	1690	clearance [16]: 24 mL/min/kg; half-life [17]: 72 min; Vd [18]: 0.5 L/kg; bioavailability [19]: 9%
CCOC(=O)N1CCN(C(=O)[C@H](CCC(=O)O)NC(=O)c2cc([C@H]3C[C@@H]3COC)nc(-c3ccccc3)n2)CC1	–	–	15	–	–	–	–	–	–	–	–	–	5.8	–	–	–	fraction unbound [15]: 0.034; IC50 (Platelet [11]; platelet): 87 nM
CCOC(=O)N1CCN(C(=O)[C@H](CCC(=O)O)NC(=O)c2cc(N3CCN(C)CC3)nc(-c3ccccc3)n2)CC1	<30	Not Active	46	soluble	Stable	Not Active	soluble	Stable	Not Active	–	Not Active	Not Active	–	–	0.164	192	clearance [16]: 49 mL/min/kg; half-life [17]: 18 min; Vd [18]: 0.8 L/kg; Activity (Platelet [14]): <70%; bioavailability [19]: 3%
